What is called IC50 is the concentration that gives 50% inhibition.

The test system of data set [1] is KB. The data set is described as follows: Cytotoxicity against human KB cells. Format: functional, cell-based.
Data set [2] relates to Mus musculus. The data set is described as follows: Toxicity in mouse P388 cells xenografted CDF1 mouse assessed as survival time at 5 mg/kg, ip. Conditions: in vivo; call rule not given here. Format: organism-based. Details: dose 5 mg/kg, route intraperitoneal. In outline: (§1)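 Two CDF1 mice per dose received P388 leukaemia cells intravenously, then a single intraperitoneal injection of the compound at 10, 5 or 2.5 mg/kg. The read-out was survival time in days after injection, compared with the average survival of the grafted mice.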

In data set [3] the test system is Mus musculus. Description: Toxicity in mouse P388 cells xenografted CDF1 mouse assessed as survival time at 2.5 mg/kg, ip. Conditions: in vivo. More on the design: dose 2.5 mg/kg, route intraperitoneal. In kind it is organism-based. In outline: as §1
Data set [4] concerns Mus musculus. Description: Toxicity in mouse P388 cells xenografted CDF1 mouse assessed as survival time at 10 mg/kg, ip. In kind it is organism-based. Details: dose 10 mg/kg, route intraperitoneal. Conditions: in vivo. In outline:
as §1

Setting [5] is: Homo sapiens, KB, read-out: IC50.

For the compound `Cc1cc(O)c2c(c1)[C@H]([C@H]1c3cc(C)cc(O)c3C(=O)c3c(O)cc(O)cc31)c1cccc(O)c1C2=O`, in data set [1] (setting [5]), the IC50 is 1.4 µM.

On to `Cc1cc(O)c2c(c1)Cc1cc(O)cc(O)c1C2=O` [EMODIN ANTHRONE], for which, in data set [1] (setting [5]), the IC50 is 3.9 µM.

`Cc1cc(O)c2c(c1)[C@@H]([C@H]1c3cccc(O)c3C(=O)c3c(O)cc(C)cc31)c1cc(O)cc(O)c1C2=O`: the IC50 in data set [1] (setting [5]) was 1.8 µM.

Consider `COc1cc(O)c2c(c1)C(=O)c1cc(C)cc(O)c1C2=O` [PHYSCION], for which the IC50 entry in data set [1] (kb) was “Not Active”.

Consider `CC(=O)O[C@@H]1[C@@H](O)[C@H](C)O[C@@H](Oc2cc(O)c3c(c2)C(=O)c2cc(C)cc(O)c2C3=O)[C@@H]1O`, for which the IC50 entry in data set [1] (kb) is “Not Active”.

As for `CC(=O)O[C@@H]1[C@@H](O)[C@H](C)O[C@@H](Oc2cc(O)c3c(c2)[C@H]([C@@H]2c4cc(C)cc(O)c4C(=O)c4c(O)cc(O[C@@H]5O[C@@H](C)[C@H](OC(C)=O)[C@@H](O)[C@H]5OC(C)=O)cc42)c2cc(C)cc(O)c2C3=O)[C@@H]1OC(C)=O`, the IC50 in data set [1] (setting [5]) was 1.2 µM.

Regarding `CC(=O)O[C@@H]1[C@@H](O)[C@H](C)O[C@@H](Oc2cc(O)c3c(c2)[C@H]([C@H]2c4cc(C)cc(O)c4C(=O)c4c(O)cc(O)cc42)c2cc(C)cc(O)c2C3=O)[C@@H]1OC(C)=O`, the IC50 in data set [1] (setting [5]) was 1.3 µM.

Regarding `CC(=O)O[C@@H]1[C@@H](O)[C@H](C)O[C@@H](Oc2cc(O)c3c(c2)[C@@H]([C@H]2c4cc(C)cc(O)c4C(=O)c4c(O)cc(O)cc42)c2cc(C)cc(O)c2C3=O)[C@@H]1OC(C)=O`, the IC50 in data set [1] (setting [5]) amounted to 0.8 µM.

For the compound `CC(=O)O[C@@H]1[C@@H](O)[C@H](C)O[C@@H](Oc2cc(O)c3c(c2)[C@@H]([C@@H]2c4cc(C)cc(O)c4C(=O)c4c(O)cc(O[C@@H]5O[C@@H](C)[C@H](OC(C)=O)[C@@H](O)[C@H]5OC(C)=O)cc42)c2cc(C)cc(O)c2C3=O)[C@@H]1OC(C)=O`, the IC50 in data set [1] (setting [5]) was 1 µM.

Regarding `CC(=O)O[C@@H]1[C@@H](OC(C)=O)[C@H](C)O[C@@H](Oc2cc(O)c3c(c2)C(=O)c2cc(C)cc(O)c2C3=O)[C@@H]1OC(C)=O`, the IC50 entry in data set [1] (kb) is “Not Active”.

Turning to `CC(=O)O[C@@H]1[C@@H](O)[C@H](C)O[C@@H](Oc2cc(O)c3c(c2)Cc2cc(C)cc(O)c2C3=O)[C@@H]1OC(C)=O` [PRINOIDIN], the Survival in data set [2] was 4 days; in data set [3], 7 days; in data set [4] it was 2 days. Besides, the half-inhibitory concentration (IC50) in data set [1] (setting [5]) was 0.045 µM.

For the compound `CC(=O)O[C@@H]1[C@@H](O)[C@H](C)O[C@@H](Oc2cc(O)c3c(c2)[C@H]([C@H]2c4cc(C)cc(O)c4C(=O)c4c(O)cc(O[C@@H]5O[C@@H](C)[C@H](OC(C)=O)[C@@H](O)[C@H]5OC(C)=O)cc42)c2cc(C)cc(O)c2C3=O)[C@@H]1OC(C)=O`, in data set [1] (setting [5]), the IC50 stood at 0.8 µM.

For the compound `CC(=O)O[C@@H]1[C@@H](O)[C@H](C)O[C@@H](Oc2cc(O)c3c(c2)[C@H]([C@@H]2c4cc(C)cc(O)c4C(=O)c4c(O)cc(O)cc42)c2cc(C)cc(O)c2C3=O)[C@@H]1OC(C)=O`, in data set [1] (setting [5]), the concentration for half-maximal inhibition (IC50) is 4.5 µM.

For the compound `CC(=O)O[C@@H]1[C@@H](O)[C@H](C)O[C@@H](Oc2cc(O)c3c(c2)[C@H]([C@H]2c4cc(C)cc(O)c4C(=O)c4c(O)cc(O[C@@H]5O[C@@H](C)[C@H](O)[C@@H](OC(C)=O)[C@H]5OC(C)=O)cc42)c2cc(C)cc(O)c2C3=O)[C@@H]1OC(C)=O`, in data set [1] (setting [5]), the IC50 worked out at 0.9 µM.

In the case of `CC(=O)O[C@@H]1[C@@H](O)[C@H](C)O[C@@H](Oc2cc(O)c3c(c2)C(=O)c2cc(C)cc(O)c2C3=O)[C@@H]1OC(C)=O`, in data set [1] (setting [5]), the IC50 worked out at 1.9 µM.

Turning to `Cc1cc(O)c2c(c1)[C@@H]([C@H]1c3cc(C)cc(O)c3C(=O)c3c(O)cc(O)cc31)c1cc(O)cc(O)c1C2=O`, the IC50 in data set [1] (setting [5]) turned out to be 1.1 µM.

As to `Cc1cc(O)c2c(c1)[C@H]([C@@H]1c3cccc(O)c3C(=O)c3c(O)cc(C)cc31)c1cccc(O)c1C2=O`, in data set [1] (setting [5]), the 50% inhibitory concentration (IC50) was found to be 1.2 µM.

On to `Cc1cc(O)c2c(c1)[C@H]([C@H]1c3cccc(O)c3C(=O)c3c(O)cc(C)cc31)c1cccc(O)c1C2=O`, for which the IC50 in data set [1] (setting [5]) was determined as 0.2 µM.

For `Cc1cc(O)c2c(c1)[C@H]([C@@H]1c3cc(C)cc(O)c3C(=O)c3c(O)cc(O)cc31)c1cccc(O)c1C2=O`, the half-maximal inhibitory concentration (IC50) in data set [1] (setting [5]) is 3.4 µM.

Consider `Cc1cc(O)c2c(c1)[C@@H]([C@H]1c3cc(C)cc(O)c3C(=O)c3c(O)cc(O)cc31)c1cccc(O)c1C2=O`, for which, in data set [1] (setting [5]), the IC50 was 1.2 µM.

Turning to `Cc1cc(O)c2c(c1)[C@H]([C@H]1c3cc(C)cc(O)c3C(=O)c3c(O)cc(O)cc31)c1cc(O)cc(O)c1C2=O`, the IC50 in data set [1] (setting [5]) is 2.5 µM.

Regarding `CC(=O)O[C@@H]1[C@@H](OC(C)=O)[C@H](Oc2cc(O)c3c(c2)C(C(C)=O)c2cc(C)cc(O)c2C3=O)O[C@@H](C)[C@H]1OC(C)=O` (some centres not stated), in data set [1] (setting [5]), the IC50 amounted to 0.07 µM.

Consider `Cc1cc(O)c2c(c1)C(=O)c1cccc(O)c1C2=O` [CHRYSOPHANOL], for which the 50% inhibitory concentration (IC50) result in data set [1] (kb) is given as “Not Active”.

For the compound `CC(=O)O[C@H]1[C@H](Oc2cc(O)c3c(c2)C(=O)c2cc(C)cc(O)c2C3=O)O[C@@H](C)[C@H](O)[C@H]1O`, the IC50 result in data set [1] (kb) is on record as “Not Active”.

Turning to `Cc1cc(O)c2c(c1)C(=O)c1cc(O)cc(O)c1C2=O` [EMODIN], the IC50 entry in data set [1] (kb) was “Not Active”.

With `COc1cccc2c1C(=O)c1c(O)c3c(c(O)c1C2=O)C[C@@](O)(C(=O)CO)C[C@@H]3O[C@H]1C[C@H](N)[C@H](O)[C@H](C)O1` [DOXORUBICIN], the IC50 in data set [1] (setting [5]) is 0.2 µM.

On to `CC(=O)Oc1cc(C)cc2c1C(=O)c1c(OC(C)=O)cc(O[C@@H]3O[C@@H](C)[C@H](OC(C)=O)[C@@H](OC(C)=O)[C@H]3OC(C)=O)cc1C2=O` [FRANGULIN A PERACETATE], for which the IC50 result in data set [1] (kb) is recorded as “Not Active”.

In the case of `CC(=O)O[C@@H]1[C@@H](O)[C@H](C)O[C@@H](Oc2cc(O)c3c(c2)[C@H]([C@@H]2c4cc(C)cc(O)c4C(=O)c4c(O)cc(O[C@@H]5O[C@@H](C)[C@H](O)[C@@H](OC(C)=O)[C@H]5OC(C)=O)cc42)c2cc(C)cc(O)c2C3=O)[C@@H]1OC(C)=O`, the IC50 in data set [1] (setting [5]) came out at 2.5 µM.

For `CC(=O)O[C@@H]1[C@@H](O)[C@H](C)O[C@@H](Oc2cc(O)c3c(c2)[C@@H]([C@@H]2c4cc(C)cc(O)c4C(=O)c4c(O)cc(O)cc42)c2cc(C)cc(O)c2C3=O)[C@@H]1OC(C)=O`, the IC50 in data set [1] (setting [5]) was 3.3 µM.

Values taken from ChEMBL document CHEMBL1155764, “Cytotoxicity of Rhamnosylanthraquinones and Rhamnosylanthrones from Rhamnus nepalensis” (J Nat Prod, 2001).
